From publication PMC10762718 (RSC Advances, 2024)

How the values were obtained:
Format in all cases: cell-based
[1] = system: normal mammary epithelial MCF-10A cells; experiment: MTT cell viability assay, normal MCF-10A cells; conditions: tested at 25, 50 and 100 μM
Method in brief: (§1)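 Normal mammary epithelial MCF-10A cells were exposed to test compound at 25, 50 and 100 μM for 72 h. Cells were then given MTT after medium removal, 3 h at 37 °C in CO2. Formazan was dissolved in DMSO and absorbance read at 595 nm. Viability is expressed as percent of untreated control cells.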

[2] = MTT cell viability assay, normal MCF-10A cells; conditions: human, MCF-10A normal mammary epithelial cells
Method in brief: as §1

[3] = system: MDA-MB-231 (human breast cancer) cells; experiment: MTT cell viability assay, MDA-MB-231; conditions: for inhibition at 25 µM: MDA-MB-231
Method in brief: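 MDA-MB-231 cells were grown as a monolayer in DMEM with 10% heat-inactivated FBS and 1% penicillin-streptomycin at 37 °C in humidified CO2, subcultured every third day with trypsin-EDTA, and used before passage 8. Cells were exposed 72 h to 10, 25 and 50 μM. Medium was removed, MTT added for 3 h at 37 °C, formazan dissolved in DMSO and read at 595 nm. Viability is relative to untreated control, triplicates, ±SD. IC50 comes from the viability-versus-concentration plot.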

[4] = system: MCF-7 breast cancer cells; experiment: MTT cell viability assay, MCF-7; conditions: Homo sapiens; for inhibition at 25 µM: MCF7; for IC50: MCF7, 72 h, read-out: IC50 against MCF-7 breast cancer cells line
Method in brief: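 After medium removal, MTT was added for 3 h at 37 °C in CO2, formazan dissolved in DMSO and absorbance read at 595 nm. Viability is relative to untreated cells, triplicates, n = 3, ±SD. IC50 comes from plotting percent viability against concentration.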

MDA-MB-453 cells = experiment: MTT cell viability assay, MDA-MB-453; conditions: for IC50 against MDA-MB-453 cells: tested at 1, 10 and 25 μM
Method in brief: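 MDA-MB-453 (HER2-positive) cells were exposed to test compound at 1, 10 and 25 μM for 72 h. After medium removal, MTT was added for 3 h at 37 °C in CO2. Formazan was dissolved in DMSO and absorbance read at 595 nm. Percent viable cells are relative to untreated control cells.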

[5] = MDA-MB-231, 72 h, read-out: Cell viability (%) ±SD
[6] = MCF7, read-out: Cell viability (%) ±SD
[7] = Homo sapiens, MDA-MB-453, read-out: Cell viability (%) ±SD

| Structure (SMILES) | growth inhibitory activity against normal breast epithelial cell (MCF-10A) [1] | viability at 72 h, 25 µM [2] | viability at 72 h, 50 µM [2] | viability at 72 h, 100 µM [2] | inhibition at 25 µM [3] | viability at 10 µM [3, 5] | viability at 25 µM [3, 5] | viability at 50 µM [3, 5] | inhibition at 25 µM [4] | IC50 [4] | viability at 1 µM [4, 6] | viability at 10 µM [4, 6] | viability at 25 µM [4, 6] | viability at 1 µM (MDA-MB-453 cells; [7]) | viability at 10 µM (MDA-MB-453 cells; [7]) | viability at 25 µM (MDA-MB-453 cells; [7]) | IC50 against MDA-MB-453 cells (MDA-MB-453 cells) | also measured |
| --- | --- | --- | --- | --- | --- | --- | --- | --- | --- | --- | --- | --- | --- | --- | --- | --- | --- | --- |
| COc1ccc(-c2cc(=O)n3c(ccn3Cc3cn([C@H]4O[C@@H](COC(C)=O)[C@H](OC(C)=O)[C@@H](OC(C)=O)[C@@H]4OC(C)=O)nn3)n2)cc1 (stereo in doubt) [Compound 23, (2S,3S,4R,5S,6S)-2-(Acetoxymethyl)-6-(4-((5-(4-methoxyphenyl)-7-oxopyrazolo[1,5-a]pyrimidin-1(7H)-yl)methyl)-1H-1,2,3-triazol-1-yl)tetrahydro-2H-pyran-3,4,5-triyl triacetate] | none of these compounds did have any growth inhibitory activity | 88.6 ± 1.5% | 86.3 ± 2.9% | 84.2 ± 3% | ~50% | 65.1 ± 8.53% | 49 ± 9.19% | 34.3 ± 5.29% | ~50% | 9.24 µM | 66.7 ± 1.18% | 40.3 ± 3.6% | 31.7 ± 4% | 80.6 ± 8% | 88.4 ± 5.4% | 77.1 ± 5.7% | did not reach up to IC50 value | – |
| CC(=O)OC[C@@H]1O[C@H](n2cc(Cn3ccc4nc(-c5ccc(F)cc5)cc(=O)n43)nn2)[C@@H](OC(C)=O)[C@H](OC(C)=O)[C@H]1OC(C)=O (stereo in doubt) [Compound 26, (2S,3S,4R,5S,6S)-2-(Acetoxymethyl)-6-(4-((5-(4-fluorophenyl)-7-oxopyrazolo[1,5-a]pyrimidin-1(7H)-yl)methyl)-1H-1,2,3-triazol-1-yl)tetrahydro-2H-pyran-3,4,5-triyl triacetate] | none of these compounds did have any growth inhibitory activity | 87.8 ± 2.8% | 85.6 ± 0.7% | 82 ± 1.5% | ~50% | 76.6 ± 9.76% | 60 ± 8.47% | 54.6 ± 5.61% | ~50% | 26.6 µM | 80 ± 4.5% | 65.8 ± 1.8% | 52.8 ± 3% | 87.8 ± 3.2% | 84.2 ± 11.5% | 66.3 ± 5.8% | did not reach up to IC50 value | – |
| CC(=O)OC[C@@H]1O[C@H](n2cc(Cn3ccc4nc(-c5ccc6c(c5)OCO6)cc(=O)n43)nn2)[C@@H](OC(C)=O)[C@H](OC(C)=O)[C@H]1OC(C)=O (stereo in doubt) [Compound 30, (2S,3S,4R,5S,6S)-2-(Acetoxymethyl)-6-(4-((5-(benzo[d][1,3]dioxol-5-yl)-7-oxopyrazolo[1,5-a]pyrimidin-1(7H)-yl)methyl)-1H-1,2,3-triazol-1-yl)tetrahydro-2H-pyran-3,4,5-triyl triacetate] | none of these compounds did have any growth inhibitory activity | 86.8 ± 5.3% | 84.8 ± 3% | 78.5 ± 3.4% | ~50% | 86.6 ± 3.36% | 55.2 ± 7.06% | 42.8 ± 5.04% | ~50% | 18.5 µM | 78.2 ± 2.6% | 57.7 ± 2.4% | 42.3 ± 7.6% | 99.2 ± 8.1% | 74.8 ± 1.5% | 61.4 ± 3.2% | did not reach up to IC50 value | – |
| CC(=O)OC[C@@H]1O[C@H](n2cc(Cn3ccc4nc(-c5ccc(Br)cc5)cc(=O)n43)nn2)[C@@H](OC(C)=O)[C@H](OC(C)=O)[C@@H]1OC(C)=O (stereo in doubt) [Compound 33, (2S,3R,4R,5S,6S)-2-(Acetoxymethyl)-6-(4-((5-(4-bromophenyl)-7-oxopyrazolo[1,5-a]pyrimidin-1(7H)-yl)methyl)-1H-1,2,3-triazol-1-yl)tetrahydro-2H-pyran-3,4,5-triyl triacetate] | none of these compounds did have any growth inhibitory activity | 99.6 ± 2.2% | 87.6 ± 1.7% | 81.4 ± 2.6% | ~50% | 66.7 ± 8.23% | 63.3 ± 6.32% | 47 ± 4.91% | ~50% | 7.32 µM | 67 ± 4.7% | 35 ± 2.5% | 25 ± 2.9% | 88.8 ± 5.2% | 78.3 ± 4.7% | 67.6 ± 5.3% | did not reach up to IC50 value | – |
| CC(=O)OC[C@H]1O[C@H](n2cc(Cn3ccc4nc(-c5ccc(C(F)(F)F)cc5)cc(=O)n43)nn2)[C@@H](OC(C)=O)[C@@H](OC(C)=O)[C@@H]1OC(C)=O [Compound 45, (2R,3R,4S,5S,6S)-2-(Acetoxymethyl)-6-(4-((7-oxo-5-(4-(trifluoromethyl)phenyl)pyrazolo[1,5-a]pyrimidin-1(7H)-yl)methyl)-1H-1,2,3-triazol-1-yl)tetrahydro-2H-pyran-3,4,5-triyl triacetate] | – | – | – | – | – | 96.8 ± 5.85% | 91.1 ± 6% | 87 ± 1.1% | – | – | – | – | – | – | – | – | – | – |
| CC(=O)OC[C@H]1O[C@H](n2cc(Cn3ccc4nc(-c5ccc(C(C)C)cc5)cc(=O)n43)nn2)[C@@H](OC(C)=O)[C@@H](OC(C)=O)[C@@H]1OC(C)=O [Compound 46, (2R,3R,4S,5S,6S)-2-(Acetoxymethyl)-6-(4-((5-(4-isopropylphenyl)-7-oxopyrazolo[1,5-a]pyrimidin-1(7H)-yl)methyl)-1H-1,2,3-triazol-1-yl)tetrahydro-2H-pyran-3,4,5-triyl triacetate] | – | – | – | – | – | 80.6 ± 4.7% | 75.5 ± 4.44% | 83.5 ± 7.27% | – | – | – | – | – | – | – | – | – | – |
| CC(=O)OC[C@H]1O[C@H](n2cc(Cn3ccc4nc(-c5ccc6ccccc6c5)cc(=O)n43)nn2)[C@@H](OC(C)=O)[C@@H](OC(C)=O)[C@@H]1OC(C)=O [Compound 47, (2R,3R,4S,5S,6S)-2-(Acetoxymethyl)-6-(4-((5-(naphthalen-2-yl)-7-oxopyrazolo[1,5-a]pyrimidin-1(7H)-yl)methyl)-1H-1,2,3-triazol-1-yl)tetrahydro-2H-pyran-3,4,5-triyl triacetate] | – | – | – | – | – | 102 ± 9.28% | 89.8 ± 2.22% | 81.5 ± 5.45% | – | – | – | – | – | – | – | – | – | – |
| CC(=O)OC[C@H]1O[C@H](n2cc(Cn3ccc4nc(-c5ccc6c(c5)OCO6)cc(=O)n43)nn2)[C@@H](OC(C)=O)[C@@H](OC(C)=O)[C@@H]1OC(C)=O [Compound 48, (2R,3R,4S,5S,6S)-2-(Acetoxymethyl)-6-(4-((5-(benzo[d][1,3]dioxol-5-yl)-7-oxopyrazolo[1,5-a]pyrimidin-1(7H)-yl)methyl)-1H-1,2,3-triazol-1-yl)tetrahydro-2H-pyran-3,4,5-triyl triacetate] | – | – | – | – | – | 96.5 ± 4.91% | 93.3 ± 3.6% | 92.9 ± 9.08% | – | – | – | – | – | – | – | – | – | – |
| CC1=CC(=O)c2ccccc2C1=O [Menadione, menadione, reference compound] | – | – | – | – | – | – | – | – | – | – | – | – | – | – | – | – | – | viability at 20 µM [3, 5]: 23.8 ± 5.7% |
| COCCn1c2c([n+](Cc3cnccn3)c1C)C(=O)c1ccccc1C2=O [YM155, reference compound] | – | – | – | – | – | – | – | – | – | – | – | – | – | – | – | – | – | viability at 72 h, 0.02 µM [2]: 39.2 ± 1.6%; viability at 0.02 µM [3, 5]: 23.4 ± 3.13%; viability at 0.02 µM [4, 6]: 31.2 ± 1.7%; viability at 0.02 µM (MDA-MB-453 cells; [7]): 36.2 ± 1.5% |
